Hits are enriched below; roughly 5.6% of the tested compounds scored in any of these assays.
UPR XBP1 act: activators of adaptive XBP1 UPR arm, primary screen, cell-based, CHO-XBP1 luciferase reporter, luminescence, uHTS; IRE1-XBP1 UPR activation; percent of tunicamycin response, DMSO as zero; activation, % at 20 µM; hit rate 0.33% among 330,000; AID 463104, 2010;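 active = versus positive control, 20 µM dose yields 30% or more activation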
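Assay system: CHO-XBP1 luciferase reporter cells; Schedule: 6 h treatment, 37 °C; Detection: glow luminescence from Steady-Glo reagent; Benchmarks: high control tunicamycin 10 µg/mL final, low control DMSO vehicle only.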
aDG glyco act: activators of alpha-DG glycosylation, primary screen, uHTS, Pro5-aDG cells, AlphaScreen. alpha-DG glycosylation AlphaScreen (IIH6); 0% Pro5, 100% B10-LARGE cell signal. activation, % at 10 µM. hit rate 0.22% among 360,000. AID 624168, 2012;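 active = activation of at least 8% versus controls, or a plate z-score of at least 8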;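 note: Pro5 are CHO cells carrying HIG-tagged alpha-DG that lacks glycosylation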
CHOP inh: inhibitors of CHOP promoter induction, primary screen, cell-based, unfolded protein response, luciferase reporter; hit rate 3.8% among 220,000; AID 2732, 2010; inhibition, % at 10 µM; CHO-K1 CHOP-promoter luciferase, tunicamycin-induced, 15-18 h;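 active = compounds that reduced the stress-induced luciferase reporter signal by more than about 70% of percent inhibition, limit read from the data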
CHOP UPR activ: activators of apoptotic CHOP UPR arm, primary screen, cell-based, CHO-CHOP luciferase reporter, luminescence, uHTS | UPR activation; percent of tunicamycin response over DMSO baseline | activation, % at 10 µM | hit rate 0.34% among 330,000;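 active = at 10 µM dose, activation of 40% or more, normalized to positive control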
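Test system: CHO CHOP reporter cells. Input: 500 CHO-CHOP cells per well. Medium: F12 with 10% FBS. Technique: luciferase luminescence. Measure: percent activation relative to tunicamycin control. Dosing: 10 µM compound, 0.5% DMSO. Timing: 16-18 h cell attachment, then 6 h compound exposure, 37 °C.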
MPTP block: mitochondrial permeability transition pore inhibitors, primary screen, biochemical, isolated mouse mitochondria, absorbance | Ca2+ swelling absorbance, 30 min | inhibition, % at 10 µM | hit rate 1.4% among 360,000;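 active = inhibition of 50% or more, scaled per plate between neutral and stimulator controls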
NR3A LBD binder: binders of NR3A ligand-binding domain, primary screen, biophysical, differential scanning fluorimetry, uHTS. Glutamate receptor ionotropic, NMDA 3A (GRIN3A) ligand-binding domain. NR3A LBD differential scanning fluorimetry, Tm shift; 0% = protein alone, 100% = glycine-bound protein. Tm shift relative to glycine control, % at 25 µM. hit rate 2.5% among 340,000. AID 1259313, 2017;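 active = melting temperature shift of at least 10% of the positive control shift, at one fixed dose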
Of the large screens only hits and unclear results are named; the others gave an inactive call.

CC(C)[C@@H]1Cc2[nH][nH]c(=O)c2[C@H](C(C)C)O1	none (no result: UPR XBP1 act, CHOP inh, CHOP UPR activ, NR3A LBD binder)
Cc1ccc(OCC(=O)Sc2ccc(C)cc2)cc1	NR3A LBD binder 15
Nc1ccc2c(c1)Cc1cc(Cl)c(Cl)cc1-2	NR3A LBD binder 15.2 (no result: UPR XBP1 act, CHOP inh, CHOP UPR activ)
c1ccc(-c2nccc3ccccc23)cc1	none (no result: CHOP inh)
CCCN(CC(=O)Nc1ccccc1OC)C(=O)c1cc(-c2ccccc2)nn1-c1ccccc1	none (no result: CHOP inh)
CC(C)(C)c1ccc(OCC(=O)N/N=C/c2ccsc2)cc1	none
CC1CCN(c2nc(-c3cccnc3)nc3scc(-c4ccccc4)c23)CC1	none
Cc1ccc2nc(-c3ccc(NC(=O)Cc4cccs4)cc3)[nH]c2c1	CHOP inh 79.4, NR3A LBD binder 33.6
COCCNC(=O)c1c(N)n(-c2cccc(C)c2)c2nc3ccccc3nc12	CHOP inh 77
C/C(=N\Nc1nnc(-c2ccccc2)c(-c2ccccc2)n1)c1cccc([N+](=O)[O-])c1	CHOP inh 78
Cc1ccc(OCC(=O)NCCNC(=O)COc2ccc(C)cc2)cc1	none (no result: CHOP inh)
C/C(=N\Nc1ccc([N+](=O)[O-])cc1)c1ccc(N)cc1	NR3A LBD binder 11 (no result: UPR XBP1 act, CHOP UPR activ)
CCN1C[C@@H]2[C@@H]3C(=O)N(Cc4ccccc4)C(=O)[C@@H]3[C@](CC)(C1=O)N2C(=O)c1ccc(F)cc1	none (no result: UPR XBP1 act, CHOP inh, CHOP UPR activ)
CCCC(=O)Nc1cc(-c2nnc(OC)c3ccccc23)ccc1N1CCCCC1	CHOP inh 72 (no result: aDG glyco act, MPTP block, NR3A LBD binder)
CC(=O)NNC(=S)NC(=O)c1ccc(C)cc1	CHOP inh 80.0
CCN(CC)c1ccc(/C=N/N2C(=O)c3ccccc3C2=O)c(O)c1	NR3A LBD binder 24
COc1ccccc1C(=O)NCCNc1ccc([N+](=O)[O-])cc1Cl	none (no result: CHOP inh)
N#Cc1ccccc1NC(=O)Nc1cccc(Cl)c1	none
O=S(=O)(NCc1ccccc1)NCc1ccccc1	CHOP inh 73
CCOC(=O)N1CCN(C(=O)CSCC(=O)Nc2nc(-c3ccc(-c4ccccc4)cc3)cs2)CC1	CHOP inh 85
Cc1ccc(Cn2nnc3c(=O)[nH]c(C4CCN(S(=O)(=O)c5ccc(F)cc5)CC4)nc32)cc1	CHOP inh 84
Nc1ccc(C(=O)Nc2ccc3nc(-c4cccnc4)[nH]c3c2)cc1	NR3A LBD binder 13
CCCCOc1ccc(C(=O)N/C(=C/C=C/c2ccccc2)C(=O)NCCO)cc1	none
Cc1noc(NS(=O)(=O)c2ccc(NC(=O)c3cc(F)c(F)c(F)c3F)cc2)c1C	NR3A LBD binder 91.8 (no result: CHOP inh)
O=C(O)CCSc1nnc(-c2ccc3c(c2)OCO3)o1	CHOP inh 86
C[C@@H]1CN([C@@H](C)CO)C(=O)CCCn2cc(nn2)CO[C@H]1CN(C)S(=O)(=O)c1ccccc1F	none (no result: UPR XBP1 act, CHOP inh, CHOP UPR activ, NR3A LBD binder)
CCN1C(=O)C(=O)N(CC(=O)c2cc(C)n(C3CC3)c2C)C1=O	none (no result: CHOP inh)
COc1ccc(C(c2nnnn2C(C)(C)C)N2CCN(c3nc4ccccc4s3)CC2)cc1 (stereo not given)	NR3A LBD binder 13 (no result: UPR XBP1 act, CHOP UPR activ)
C/C(=N/NS(=O)(=O)c1ccc(C)cc1)c1cccc(NC(=O)c2cccc(Cl)c2)c1	NR3A LBD binder 14
COC(=O)c1cccc(-n2nnnc2SCC(=O)Nc2nc3c(s2)CCCC3)c1	CHOP inh 88
COc1ccc(-n2nc3ccc(NS(C)(=O)=O)cc3n2)cc1Cl	NR3A LBD binder 22
CCC(C)(C(=O)NC1CCCCC1)N(C(=O)C1CCC(=O)N1)c1ccc(C)cc1 (stereo not given)	CHOP inh 71
CCN(C(=O)COC(=O)COc1ccc(Cl)c(C)c1)C1CCS(=O)(=O)C1 (stereo not given)	none (no result: CHOP inh)
CCCC1C2C(=O)N(c3ccccc3)C(=O)C2ON1c1ccccc1 (stereo not given)	none
CC(C)OC(=O)c1cc2c(ccn2C)n1CC(=O)N(Cc1ccccc1)c1ccc(F)cc1	CHOP inh 71
Nc1nonc1-n1nnc(C(=O)N/N=C/c2ccc3c(c2)OCO3)c1CSc1ccccc1	NR3A LBD binder 39 (no result: CHOP inh)
Cc1noc(C)c1COC(=O)CCc1nc2ccccc2c(=O)[nH]1	NR3A LBD binder 21.5
CC(C)(C)C(=O)Nc1cccc(-c2nc3ccccc3c(=O)o2)c1	none
O=C(Cc1ccc([N+](=O)[O-])cc1)N1N=C(c2ccncc2)CC1(O)C(F)(F)F (stereo not given)	none
Cc1ccc2oc(-c3cccc(NC(=O)c4ccc(Br)o4)c3C)nc2c1	none
O=C(Nc1ccc2c(c1)C(=O)N(CC1CCCO1)C2=O)c1ccc(Cl)c(Cl)c1 (stereo not given)	CHOP inh 91
N/C(=N\OC(=O)c1ccccc1)c1ccccn1	CHOP inh 86
Cc1sc2ncnc(N3CCC(C(=O)NNC(=O)COc4ccc(Cl)cc4)CC3)c2c1C	none (no result: UPR XBP1 act, CHOP inh, CHOP UPR activ)
CN(C)C(=O)/N=N/C(=O)N(C)C	none (no result: UPR XBP1 act, aDG glyco act, CHOP UPR activ, MPTP block, NR3A LBD binder)
CN(C)c1ccc(NC(=O)CN2C(=O)CC(c3ccccc3)=Nc3ccccc32)cc1	CHOP inh 91.0
Cc1ccc(NC(=O)Nc2ccon2)cc1Cl	none (no result: CHOP inh)
O=C(CCNC(=O)C1CCN(S(=O)(=O)c2ccc(F)cc2)CC1)Nc1nccs1	none (no result: CHOP inh)
Cc1cccc2sc(N(CCCN(C)C)C(=O)CCc3ccccc3)nc12	none
COc1ccc([C@H]2CC(=O)C=C(c3cc(OC)ccc3OC)C2)cc1	none (no result: CHOP inh)
N#CC(C#N)=C(N)Nc1cccc(Cl)c1	none
NS(=O)(=O)c1ccc(CNC(=O)CCSCCC(=O)NCc2ccc(S(N)(=O)=O)cc2)cc1	none
Cn1c(SCC(=O)Nc2ccc(F)cc2)nc2c([nH]c3ccccc32)c1=O	CHOP inh 85
OCCN(Cc1ccccc1)Cc1cccc(C(F)(F)F)c1	none
Cc1cccc2cc(C#N)c(NCCNS(=O)(=O)c3ccccc3)nc12	none
Cc1nn(Cc2ccc(Cl)cc2)c(C)c1NC(=O)c1cc(-c2ccco2)on1	none
Cc1cccc(S(=O)(=O)NC(=O)C2(C)CCN2C(=O)Cc2ccc(C(C)(C)C)cc2)c1 (stereo not given)	none (no result: UPR XBP1 act, CHOP inh, CHOP UPR activ, NR3A LBD binder)
COc1ccc(/C=C/C(=O)NCCN=C2NS(=O)(=O)c3ccccc32)cc1	none
COc1ccc(Cl)cc1NC(=O)NNC(=O)c1ccccn1	NR3A LBD binder 77 (no result: CHOP inh)
O=C(Nc1ccc(Cl)cc1)c1cc2c(cc1O)[nH]c1ccccc12	CHOP inh 77, NR3A LBD binder 32
CCN(CC(=O)Nc1c(F)cccc1F)C(=O)C1CCN(S(=O)(=O)c2ccccc2C(=O)OC)CC1	none (no result: UPR XBP1 act, CHOP inh, CHOP UPR activ)
